Measurements published in paper PMC3244355 (Journal of the American Chemical Society, 2011).
One block for each compound: values may come before it.

Key:
[1] = photophysical properties; assay type: physicochemical
Outline: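 Samples are prepared at 20 μM. Dye–inhibitor conjugate spectra are recorded in 1% DMSO/PBS, pH 7.4, at 25 °C with excitation at 405 nm. Tabulated dye entries are excited at their λmax. Absorption maximum, molar absorptivity, emission maximum and fluorescence quantum yield are reported.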

[2] = tested on: HeLa cells; experiment: cell-based assay for bipolar spindle assembly / mitotic arrest; parameters: species or system human; conditions: 4 h; for spindle morphology: HeLa cells, fixed, anti-tubulin antibodies; for EC50: Homo sapiens, HeLa, read-out: EC50 for mitotic arrest in cell-based assay
Outline: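 HeLa cells are incubated for 4 h with the test compound, alongside an untreated control. They are then fixed and probed with anti-tubulin antibodies, with DNA counterstained. Spindle organization (bipolar vs. monopolar spindle formation) is assessed by fluorescence microscopy.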

[3] = solubility; assay type: physicochemical; conditions: variety of solvents
[4] = target: T1, purified human KSP motor domain (Homo sapiens, UniProt P52732); experiment: in vitro biochemical assay for microtubule-stimulated KSP ATPase activity
T1 sequence (P52732 18-359 limits assumed): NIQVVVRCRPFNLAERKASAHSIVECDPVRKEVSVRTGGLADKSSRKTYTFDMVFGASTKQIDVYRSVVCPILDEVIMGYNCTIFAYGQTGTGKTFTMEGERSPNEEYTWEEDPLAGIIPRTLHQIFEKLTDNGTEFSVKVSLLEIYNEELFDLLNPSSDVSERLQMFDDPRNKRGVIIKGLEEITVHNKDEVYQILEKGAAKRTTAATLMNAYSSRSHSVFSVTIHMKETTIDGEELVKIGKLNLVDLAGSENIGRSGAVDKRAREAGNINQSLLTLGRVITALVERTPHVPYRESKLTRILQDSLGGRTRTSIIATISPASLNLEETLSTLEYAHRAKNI

[5] = chemical stability in aqueous buffer solution; assay type: physicochemical; conditions: pH 4–9, several days at ambient temperature
Outline: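 The test dye is held in aqueous buffer across pH 4–9 at ambient temperature for several days. Absorbance/emission properties are monitored, and the solution is checked for decomposition.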

[6] = tested on: HeLa cells; experiment: toxicity / cell viability of dye-treated cells; assay type: cell-based, human; conditions: cells treated for up to 6 h with 100 μM dye
[7] = tested on: HeLa cells; experiment: membrane permeability and localization of free dyes, live-cell imaging; assay type: cell-based, human; conditions: living HeLa cells, 20 μM, 60 minutes, with AlexaFluor546-BSA endocytosis marker
Outline: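 Live HeLa cells are incubated for 1 h in 20 μM test dye, with 100 μg/mL AlexaFluor546-labeled BSA as a fluid-phase endocytosis marker. Cells are washed free of dye and imaged live by epifluorescence microscopy using a custom filter set matched to 395/500 excitation/emission. Merged images are used to compare dye distribution with marker-containing endosomal vesicles.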

[8] = MeOH, 20 μM sample, excited at λmax
[9] = conjugates, 20 μM in 1% DMSO/PBS, pH 7.4 at 25 °C
[10] = conjugates, 20 μM in 1% DMSO/PBS, pH 7.4 at 25 °C, excited at 405 nm
[11] = 1%DMSO/PBS pH 7.4, 20 μM sample
[12] = 1%DMSO/PBS pH 7.4, 20 μM sample, excited at λmax
[13] = Acetone, 20 μM sample, excited at λmax
[14] = CH2Cl2, 20 μM sample, excited at λmax
[15] = Toluene, 20 μM sample, excited at λmax

Compound: C#CC1=CN2C(=N[N+](=Cc3ccc(-c4cccs4)cc3)[B-]2(F)F)C=C1 [Compound 14, 6-Ethynyl-3,3-difluoro-2-(4-(thiophen-2-yl)benzylidene)-2,3-dihydro-[1,2,4,3]triazaborolo[4,5-a]pyridin-2-ium-3-uide]
Φf ([1]; MeOH, 20 μM sample): 0.38 | ε ([1]; MeOH, 20 μM sample): 36 700 M^−1cm^−1 | λmax ([1]; MeOH, 20 μM sample): 481 nm | λemi [1, 8]: 572 nm

Compound: F[B-]1(F)N2C=C(Br)C=CC2=N[N+]1=Cc1ccc(-c2cccs2)cc1 [Compound 6, 6-Bromo-3,3-difluoro-2-(4-(thiophen-2-yl)benzylidene)-2,3-dihydro-[1,2,4,3]triazaborolo[4,5-a]pyridin-2-ium-3-uide]
Φf ([1]; MeOH, 20 μM sample): 0.95 | ε ([1]; MeOH, 20 μM sample): 32 900 M^−1cm^−1 | λmax ([1]; MeOH, 20 μM sample): 482 nm | λemi [1, 8]: 562 nm

Compound: F[B-]1(F)N2C=CC=CC2=N[N+]1=Cc1ccc(-c2cccs2)cc1 [Compound 2, 3,3-Difluoro-2-(4-(thiophen-2-yl)benzylidene)-2,3-dihydro-[1,2,4,3]triazaborolo[4,5-a]pyridine-2-ium-3-uide]
Φf ([1]; MeOH, 20 μM sample): 0.75 | ε ([1]; MeOH, 20 μM sample): 28 800 M^−1cm^−1 | λmax ([1]; MeOH, 20 μM sample): 472 nm | λemi [1, 8]: 551 nm

Compound: COc1ccc(C(SC[C@H](N)C(=O)O)(c2ccccc2)c2ccccc2)cc1 [Compound 19, reference compound]
spindle morphology [2]: dose-dependent formation of monopolar spindles

Compound: F[B-]1(F)N2C=C(n3cc(-c4ccccc4)nn3)C=CC2=N[N+]1=Cc1ccc(-c2cccs2)cc1 [Compound 12, 3,3-Difluoro-6-(4-phenyl-1H-1,2,3-triazol-1-yl)-2-(4-(thiophen-2-yl)benzylidene)-2,3-dihydro-[1,2,4,3]triazaborolo[4,5-a]pyridin-2-ium-3-uide]
Φf ([1]; MeOH, 20 μM sample): 0.37 | ε ([1]; MeOH, 20 μM sample): 33 800 M^−1cm^−1 | λmax ([1]; MeOH, 20 μM sample): 491 nm | λemi [1, 8]: 572 nm

Compound: F[B-]1(F)N2C=C(Cl)C=CC2=N[N+]1=Cc1ccc(-c2cccs2)cc1 [Compound 4]
Φf ([1]; MeOH, 20 μM sample): 0.69 | ε ([1]; MeOH, 20 μM sample): 26 800 M^−1cm^−1 | λmax ([1]; MeOH, 20 μM sample): 491 nm | λemi [1, 8]: 563 nm

Compound: F[B-]1(F)N2C=C(Br)C=CC2=N[N+]1=Cc1ccccc1 [Compound 10, 2-Benzylidene-6-bromo-3,3-difluoro-2,3-dihydro-[1,2,4,3]triazaborolo[4,5-a]pyridin-2-ium-3-uide]
Φf ([1]; MeOH, 20 μM sample): 0.31 | ε ([1]; MeOH, 20 μM sample): 22 600 M^−1cm^−1 | λmax ([1]; MeOH, 20 μM sample): 471 nm | λemi [1, 8]: 539 nm

Compound: 6-Bromo-3,3-difluoro-2-(4-(thiophen-2-yl)benzylidene)-2,3-dihydro-[1,2,4,3]triazaborolo[4,5-a]pyridin-2-ium-3-uide [Compound 8]
Φf ([1]; MeOH, 20 μM sample): 0.71 | ε ([1]; MeOH, 20 μM sample): 26 600 M^−1cm^−1 | λmax ([1]; MeOH, 20 μM sample): 490 nm | λemi [1, 8]: 562 nm

Now from value to compound, other results behind:

Φf ([1]; MeOH, 20 μM sample): 0.21 | ε ([1]; MeOH, 20 μM sample): 9 400 M^−1cm^−1 | λmax ([1]; MeOH, 20 μM sample): 400 nm | λemi [1, 8]: 476 nm | solubility in solvents [3]: soluble in a variety of solvents
Compound: CO[B-]1(OC)N2C=C(I)C=CC2=N[N+]1=C(C)C [Compound 22, 6-Iodo-3,3-dimethoxy-2-(propan-2-ylidene)-2,3-dihydro[1,2,4,3]triazaborolo[4,5-a]pyridin-2-ium-3-uide]

Φf ([1]; MeOH, 20 μM sample): 0.20 | ε ([1]; MeOH, 20 μM sample): 8 300 M^−1cm^−1 | λmax ([1]; MeOH, 20 μM sample): 400 nm | λemi [1, 8]: 496 nm | solubility in solvents [3]: soluble in a variety of solvents
Compound: CC(C)=[N+]1N=C2C=CC(I)=CN2[B-]1(F)F [Compound 18, 3,3-Difluoro-6-iodo-2-(propan-2-ylidene)-2,3-dihydro-[1,2,4,3]triazaborolo[4,5-a]pyridin-2-ium-3-uide]

IC50 [4]: 850 nM | EC50 [2]: 1130 nM | ε [1, 9]: 9 900 | λmax [1, 9]: 400 nm | Φf [1, 10]: 0.31 | λemi [1, 10]: 489 nm
Compound: COc1ccc(C(SCC(N)C(=O)NCCC#CC2=CN3C(=N[N+](=C(C)C)[B-]3(F)F)C=C2)(c2ccccc2)c2ccccc2)cc1 (stereo not drawn) [Compound 25, 6-(4-(2-Amino-3-((4-methoxyphenyl)diphenylmethylthio)propanamido)but-1-ynyl)-3,3-difluoro-2-(propan-2-ylidene)-2,3-dihydro-[1,2,4,3]triazaborolo[4,5-a]pyridin-2-ium-3-uide]
spindle morphology [2]: dose-dependent formation of monopolar spindles

IC50 [4]: 600 nM | EC50 [2]: 1030 nM | ε [1, 9]: 12 900 | λmax [1, 9]: 400 nm | Φf [1, 10]: 0.29 | λemi [1, 10]: 486 nm
Compound: COc1ccc(C(SCC(N)C(=O)NCCC#CC2=CN3C(=N[N+](=C(C)C)[B-]3(OC)OC)C=C2)(c2ccccc2)c2ccccc2)cc1 (stereo not drawn) [Compound 26, 6-(4-(2-Amino-3-((4-methoxyphenyl)diphenylmethylthio)propanamido)-but-1-ynyl)-3,3-dimethoxy-2-(propan-2-ylidene)-2,3-dihydro-[1,2,4,3]triazaborolo[4,5-a]pyridin-2-ium-3-uide]
spindle morphology [2]: dose-dependent formation of monopolar spindles

chemical stability in aqueous buffer solution [5]: no decomposition in solution was evident | Φf [1, 11]: 0.17 | ε [1, 11]: 8 600 M^−1cm^−1 | λmax [1, 11]: 404 nm | λemi [1, 12]: 491 nm | Φf ([1]; Acetone, 20 μM sample): 0.17 | ε ([1]; Acetone, 20 μM sample): 8 600 M^−1cm^−1 | λmax ([1]; Acetone, 20 μM sample): 403 nm | λemi [1, 13]: 504 nm | Φf ([1]; CH2Cl2, 20 μM sample): 0.22 | ε ([1]; CH2Cl2, 20 μM sample): 9 300 M^−1cm^−1 | λmax ([1]; CH2Cl2, 20 μM sample): 408 nm | λemi [1, 14]: 497 nm | Φf ([1]; MeOH, 20 μM sample): 0.21 | ε ([1]; MeOH, 20 μM sample): 8 500 M^−1cm^−1 | λmax ([1]; MeOH, 20 μM sample): 403 nm | λemi [1, 8]: 493 nm | Φf ([1]; Toluene, 20 μM sample): 0.07 | ε ([1]; Toluene, 20 μM sample): 9 800 M^−1cm^−1 | λmax ([1]; Toluene, 20 μM sample): 406 nm | λemi [1, 15]: 500 nm | cell membrane permeability [7]: membrane permeable | solubility in solvents [3]: soluble in a variety of solvents
Compound: CC(C)=[N+]1N=C2C=CC(Br)=CN2[B-]1(F)F [Compound 16, 6-Bromo-3,3-difluoro-2-(propan-2-ylidene)-2,3-dihydro-[1,2,4,3]triazaborolo[4,5-a]pyridin-2-ium-3-uide]
toxicity / effects on cell viability [6]: no toxicity

IC50 [4]: 750 nM | EC50 [2]: 580 nM
Compound: COc1ccc(C(SCC(N)C(=O)NCCOCCN)(c2ccccc2)c2ccccc2)cc1 (stereo not drawn) [Compound 27, 2-Amino-N-(2-(2-aminoethoxy)ethyl)-3-((4-methoxyphenyl)diphenylmethylthio)propanamide]

Φf [1, 11]: 0.16 | ε [1, 11]: 12 300 M^−1cm^−1 | λmax [1, 11]: 404 nm | λemi [1, 12]: 492 nm | Φf ([1]; Acetone, 20 μM sample): 0.23 | ε ([1]; Acetone, 20 μM sample): 10 800 M^−1cm^−1 | λmax ([1]; Acetone, 20 μM sample): 407 nm | λemi [1, 13]: 504 nm | Φf ([1]; CH2Cl2, 20 μM sample): 0.20 | ε ([1]; CH2Cl2, 20 μM sample): 11 200 M^−1cm^−1 | λmax ([1]; CH2Cl2, 20 μM sample): 406 nm | λemi [1, 14]: 497 nm | Φf ([1]; MeOH, 20 μM sample): 0.21 | ε ([1]; MeOH, 20 μM sample): 12 000 M^−1cm^−1 | λmax ([1]; MeOH, 20 μM sample): 403 nm | λemi [1, 8]: 492 nm | Φf ([1]; Toluene, 20 μM sample): 0.51 | ε ([1]; Toluene, 20 μM sample): 10 600 M^−1cm^−1 | λmax ([1]; Toluene, 20 μM sample): 410 nm | λemi [1, 15]: 501 nm | cell membrane permeability [7]: membrane permeable | solubility in solvents [3]: soluble in a variety of solvents
Compound: CO[B-]1(OC)N2C=C(Br)C=CC2=N[N+]1=C(C)C [Compound 21, 6-Bromo-3,3-dimethoxy-2-(propan-2-ylidene)-2,3-dihydro-[1,2,4,3]triazaborolo[4,5-a]pyridin-2-ium-3-uide]
toxicity / effects on cell viability [6]: no toxicity
